# Experimental data published in ChEMBL document CHEMBL1131135, “Substituted 4-acylpyrazoles and 4-acylpyrazolones: synthesis and multidrug resistance-modulating activity” (J Med Chem, 1998).
# Assays:
# L5178Y = assay: Compound was tested for inhibition of rhodamine 123 efflux in mdr 1 transfectant L5178Y VMDRI C.06 mouse lymphoma cells; type: functional, cell-based
# Method in brief: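 Cells at 1 × 10⁶/mL in RPMI1640 preloaded with rhodamine 123 (final 0.2 μg/mL, 0.53 μmol/L) for 15 min at 37 °C, then resuspended in 37 °C medium with modulator (eight concentrations, 1:2.5 serial dilution, 3 nM–500 μM). Aliquots taken at 0, 30, 60, 90, 120 s into ice-cold verapamil stop solution. Read by flow cytometry, 5000 events. Vmax/Km from exponential fit, parental-line diffusion subtracted. EC50 from dose–response, mean of ≥5 experiments.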
# [1] = target: ATP-dependent translocase ABCB1 (Homo sapiens, UniProt P08183); assay: Compound was tested for inhibition of daunomycin efflux in the resistant human T-lymphoblast cell line CEM vcr1000.; type: functional, cell-based, CCRF-CEM
# Sequence of ATP-dependent translocase ABCB1 (P08183 whole entry): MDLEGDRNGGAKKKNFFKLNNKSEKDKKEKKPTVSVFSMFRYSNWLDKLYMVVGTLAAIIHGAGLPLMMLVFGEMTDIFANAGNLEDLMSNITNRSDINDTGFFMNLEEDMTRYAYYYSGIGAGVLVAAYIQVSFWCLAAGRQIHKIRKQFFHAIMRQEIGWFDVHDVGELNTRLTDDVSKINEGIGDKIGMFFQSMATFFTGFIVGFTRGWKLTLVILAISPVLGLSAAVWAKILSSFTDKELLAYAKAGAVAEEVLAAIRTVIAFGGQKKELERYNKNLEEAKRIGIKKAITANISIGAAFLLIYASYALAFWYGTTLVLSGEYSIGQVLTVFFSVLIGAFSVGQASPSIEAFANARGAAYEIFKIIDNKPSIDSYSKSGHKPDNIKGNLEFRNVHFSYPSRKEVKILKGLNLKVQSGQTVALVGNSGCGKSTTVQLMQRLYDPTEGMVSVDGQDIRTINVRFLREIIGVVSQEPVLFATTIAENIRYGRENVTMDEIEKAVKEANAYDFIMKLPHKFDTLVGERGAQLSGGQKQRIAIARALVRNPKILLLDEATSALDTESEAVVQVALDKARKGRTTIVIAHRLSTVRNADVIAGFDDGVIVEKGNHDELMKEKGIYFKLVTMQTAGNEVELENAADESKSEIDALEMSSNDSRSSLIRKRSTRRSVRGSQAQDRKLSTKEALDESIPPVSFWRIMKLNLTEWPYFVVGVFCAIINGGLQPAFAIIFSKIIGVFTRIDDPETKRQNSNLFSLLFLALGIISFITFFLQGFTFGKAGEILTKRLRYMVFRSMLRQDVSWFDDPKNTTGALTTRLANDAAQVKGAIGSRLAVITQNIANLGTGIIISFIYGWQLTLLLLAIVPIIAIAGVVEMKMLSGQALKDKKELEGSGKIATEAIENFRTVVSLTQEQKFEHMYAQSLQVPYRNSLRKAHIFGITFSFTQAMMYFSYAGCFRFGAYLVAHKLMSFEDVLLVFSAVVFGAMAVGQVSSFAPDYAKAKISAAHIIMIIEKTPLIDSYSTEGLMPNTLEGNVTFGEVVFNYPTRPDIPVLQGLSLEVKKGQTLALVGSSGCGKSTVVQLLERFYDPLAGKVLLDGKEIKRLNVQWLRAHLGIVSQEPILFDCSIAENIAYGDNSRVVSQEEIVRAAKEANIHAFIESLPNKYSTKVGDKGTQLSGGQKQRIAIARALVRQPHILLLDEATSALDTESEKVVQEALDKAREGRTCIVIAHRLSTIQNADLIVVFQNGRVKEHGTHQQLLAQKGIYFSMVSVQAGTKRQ
EC50 (L5178Y),EC50 [1],Compound
94.7 µM,72.4 µM,Cc1c(C(=O)c2cccs2)c(=O)n(-c2ccccc2)n1CC(O)CNC(C)(C)C (centres undefined)
168 µM,81.3 µM,Cc1c(C(=O)c2ccccc2)c(=O)n(-c2ccccc2)n1CC(O)CNC(C)(C)C (centres undefined)
,24.1 µM,Cc1c(C(=O)c2ccccc2)c(=O)n(C)n1CC(O)CN(C(C)C)C(C)C (centres undefined)
2.22 µM,1.06 µM,Cc1nn(-c2ccccc2)c(OCC(O)CN(C(C)C)C(C)C)c1C(=O)c1ccccc1 (centres undefined)
,3.79 µM,CCC/N=C(\CCc1ccccc1)c1c(C)[nH]n(-c2ccccc2)c1=O
648 µM,123 µM,Cc1c(C(=O)c2cccs2)c(=O)n(-c2ccccc2)n1CC(O)CNC(C)C (centres undefined)
17.8 µM,7.76 µM,Cc1c(C(=O)CCc2ccccc2)c(=O)n(-c2ccccc2)n1CC(O)CNC(C)(C)C (centres undefined)
15.2 µM,6.31 µM,CCCNCC(O)Cn1c(C)c(C(=O)CCc2ccccc2)c(=O)n1-c1ccccc1 (centres undefined)
,8.38 µM,CCCNc1c(C(=O)CCc2ccccc2)c(C)nn1-c1ccccc1
,11 µM,CCCNc1c(C(=O)c2ccccc2)c(C)nn1-c1ccccc1
4.02 µM,2.69 µM,CCCCNCC(O)Cn1c(C)c(C(=O)CCc2ccccc2)c(=O)n1-c1ccccc1 (centres undefined)
,273 µM,CCC/N=C(\c1ccccc1)c1c(C)[nH]n(C)c1=O
,1.21 µM,Cc1nn(C)c(OCC(O)CN(C(C)C)C(C)C)c1C(=O)c1ccccc1 (centres undefined)
2.43 µM,0.89 µM,Cc1ccccc1N1CCN(CC(O)Cn2c(C)c(C(=O)c3ccccc3)c(=O)n2-c2ccccc2)CC1 (centres undefined)
34.2 µM,11.8 µM,Cc1c(C(=O)CCc2ccccc2)c(=O)n(-c2ccccc2)n1CC(O)CNC(C)C (centres undefined)
226 µM,83.2 µM,Cc1c(C(=O)c2ccccc2)c(=O)n(-c2ccccc2)n1CC(O)CNC(C)C (centres undefined)
,0.21 µM,Cc1ccccc1N1CCN(CC(O)Cn2c(C)c(C(=O)CCc3ccccc3)c(=O)n2-c2ccccc2)CC1 (centres undefined)
174 µM,72.4 µM,CCCNCC(O)Cn1c(C)c(C(=O)c2cccs2)c(=O)n1-c1ccccc1 (centres undefined)
,0.68 µM,CC1=NN(c2ccccc2)C(=O)/C1=C(/c1ccccc1)N1CCN(c2ccccc2C)CC1
64.5 µM,28.2 µM,CCCNCC(O)Cn1c(C)c(C(=O)c2ccccc2)c(=O)n1-c1ccccc1 (centres undefined)
21.9 µM,12.6 µM,Cc1c(C(=O)c2ccccc2)c(=O)n(-c2ccccc2)n1CC(O)CN(C(C)C)C(C)C (centres undefined)
